# Screening data (PubChem)
# The sample as a whole holds a higher share of hits than the screen did.
# Fibroblast inh: blocks proliferation of human lung fibroblasts | LL 47 human lung fibroblast viability, ATP luminescence; active compounds read low | viability, % at 10 µM | 85,000 tested, 1.1% active | AID 719;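 active = viability at or below 50% in the single dose screen; inactive = viability above 50%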;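 also: compound exposure lasted 72 h before the ATP readout; 100% = median luminescence of untreated cell-only wells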
#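 Test system: LL 47 human lung fibroblasts / Incubation: 72 h compound exposure at 37 °C after overnight plating / Technique: luminescent ATP detection, CellTiter-Glo / Compound dosing: 0.1% DMSO in all compound wells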
# H69AR inhibit: growth inhibitors of human H69AR lung tumor cells; H69AR lung tumor viability, ATP luminescence, 72 h; active compounds read low; viability, % at 10 µM; 85,000 tested, 6% active; AID 598;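 active = viability at or below 40%; inactive = viability above 40%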;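 also: multidrug resistant small cell line overexpressing MRP-1 efflux transporter; 100% = mean luminescence of untreated control wells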
# HUVEC inhibit: blocks proliferation of human endothelial cells; HUVEC proliferation, CellTiter-Glo luminescence, 72 h; active compounds read low; viability, % at 10 µM (by protocol); 86,000 tested, 1.1% active; AID 648;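 active = viability at or below 30%; inactive = viability above 30%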;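 also: 100% = median luminescence of DMSO-only cell control wells on each plate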
# bCat KO growth: beta-catenin-lacking colon tumor cell growth suppression; HCT116 beta-catenin knockout viability, CellTiter-Glo, 60 h; active compounds read low; viability, % at 10 µM; 140,000 tested, 1.5% active;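 active = viability at or under a set limit, the compound median less 4 SD, cut at about 6% in these data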;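 also: 0% = Hyamine 1622 control at 20 µM and 100% = untreated cell control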
# Phagocytosis inh: inhibitors of macrophage phagocytosis; J774A.1 macrophage IgG-bead phagocytosis, imaging; inhibition, % at 5 µM; 110,000 tested, 0.07% active; AID 1029;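 active = inhibition above the mean of the plate negative controls plus 5 SD, cut at about 13% in these data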;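 also: phagocytic index as fraction of beads internalized from green versus red external bead signal; plate controls were DMSO negative control for no effect and cytochalasin-D positive control for full effect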
# HCT116 PTEN-null: suppresses growth of cells with PTEN deletion; HCT116 PTEN-null viability, CellTiter-Glo, 60 h; active compounds read low; viability, % at 10 µM; 140,000 tested, 1.2% active;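 active = viability at or below a set limit, 4 SD under the median of all tested compounds, cut at about 3.7% in these data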;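 also: PTEN knockout HCT116 line with beta catenin targeted HCT116 as companion control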
# Active calls of the source: *; nt = not tested or not shown.
SMILES,Fibroblast inh,H69AR inhibit,HUVEC inhibit,bCat KO growth,Phagocytosis inh,HCT116 PTEN-null
O=c1c2cc3ccccc3n2cnn1Cc1ccccc1F,77,17*,79,56,nt,41
O=C(Nc1ccc(-c2nc3ccccc3o2)cc1)c1ccc2c(c1)OCO2,106,42,82,55,-2,29
CCN(CC)c1nc(C#N)cc(-c2ccc(OC)cc2)n1,80,32*,68,15,0,18
Cc1ccc(SCCC(=O)NCCSCc2ccccc2C)cc1,nt,nt,nt,100,4,91
CC(=O)N(Cc1ccco1)c1nc(C(=O)Nc2ccc(Cl)cc2)c(C)s1,nt,nt,nt,90,-6,87
O=C(CN1C(=O)c2ccccc2S1(=O)=O)c1ccccc1,95,100,101,95,-1,97
CCOC(=O)c1cc(C#N)c(SCC(=O)c2cc(C#N)c(SC)nc2C)nc1C,nt,12*,63,nt,-1,nt
Cn1c(=O)c2c3c(sc2n2c(SCC(N)=O)nnc12)CC(C(C)(C)C)CC3 (centres undefined),89,66,73,1.4*,0,5
Cn1c(=O)n(Cc2ccc(F)cc2)c(=O)c2c1nc1n2CCCN1Cc1ccccc1,85,38*,94,56,-1,63
Cc1c(C(=O)Nc2nccs2)sc2nc(-c3cccs3)cc(C(F)(F)F)c12,68,36*,45,1.8*,nt,2.2*
COc1ccc(OC)c(-c2cc(C(=O)Nc3c(C)nn(Cc4ccc(Cl)cc4)c3C)no2)c1,99,63,72,63,-2,57
Cc1ccc(NC(=O)CN2CCCN(S(=O)(=O)c3ccc(Br)s3)CC2)cc1,100,31*,100,72,-1,80
NC(=O)[C@@H]1CCOc2c(I)cc([N+](=O)[O-])cc2C(=O)N[C@@H](CO)C(=O)NCC(=O)N1,nt,nt,nt,93,nt,100
COc1ccccc1-n1cnc2cc(NCc3ccco3)ccc21,54,23*,64,12,4,15
O=C(NCc1ccccc1)N1CCC(c2nc3ccccc3[nH]2)CC1,96,65,100,92,0,95
O=C(c1cc2ccccc2o1)N1CCN(c2ccccc2Cl)CC1,100,88,113,99,-1,100
CCn1c(O)c(/C=N/N=C2CCCC2)c2ccc(C3=NNC(=O)CC3)cc21,nt,nt,nt,96,nt,95
Cc1ccc(C(C[N+](=O)[O-])n2nc(C)cc2C)cc1 (centres undefined),nt,nt,nt,3.9*,nt,1.9*
CCCn1c(SCC(=O)Nc2nnc(CC)s2)nc2c1c(=O)n(C)c(=O)n2C,97,82,103,nt,-2,nt
COc1ccc(C(C(=O)NC2CCCCC2)N(C(=O)CCl)c2ccc(Cl)cc2)cc1 (centres undefined),nt,nt,nt,1.8*,-9,1.8*
O=C(Nc1ccc(N2CCN(C(=O)c3ccccc3)CC2)c(Cl)c1)c1ccco1,96,73,70,84,0,83
COc1ccc2c(C)nc(Nc3nc(C)cc(=O)[nH]3)nc2c1,8.6*,23*,2.6*,nt,nt,nt
CCOC(=O)CSc1cccc2cccnc12,46*,0.3*,66,6.0*,nt,2.7*
Cc1cc([N+](=O)[O-])nn1Cc1ccccc1F,nt,nt,nt,101,nt,98
CCNC(=S)N/N=C/c1ccc(OCC(=O)Nc2ccc(C)cc2)cc1,nt,nt,nt,73,-1,72
SMILES,Fibroblast inh,H69AR inhibit,HUVEC inhibit,bCat KO growth,Phagocytosis inh,HCT116 PTEN-null
Cc1nc2ccccc2n2c(-c3ccccc3)c3c(=O)n(C)c(=O)n(C)c3c12,97,67,85,89,nt,94
COC(=O)c1sc(N)c(C(=O)OC)c1COC(=O)c1c(C)noc1C,54,19*,67,24,0,22
CN(c1ccc(C(=O)Nc2ccccc2C(F)(F)F)cc1)S(C)(=O)=O,105,nt,101,97,54*,91
COc1ccc(-c2coc3cc4oc(=O)cc(-c5ccccc5)c4cc23)cc1F,nt,nt,nt,2.6*,2,2.1*
COc1ccc(/C(O)=C/c2nc3ccccc3n(-c3ccccc3)c2=O)cc1,96,23*,65,82,-1,70
CCOC(=O)C1CCN(Cc2ccccc2C(F)(F)F)CC1,98,100,90,81,1,106
Nc1cc(=O)[nH]c(SCc2nc3ccccc3n2Cc2ccccc2)n1,104,90,96,89,0,84
CC1=CC(C)(C)N(S(=O)(=O)c2ccc(F)cc2)c2ccccc21,51,19*,62,18,-1,21
COc1ccccc1N1CCN(S(=O)(=O)Cc2ccccc2Cl)CC1,87,93,83,90,-2,81
C/C(=N\Nc1cc(-c2ccccc2)nc(-c2ccccc2)n1)c1ccc(O)c(C)c1,nt,nt,nt,11,0,2.0*
COc1ccc(C2=NNC(c3cccs3)=Nc3ccc(OC)cc32)cc1,94,81,102,89,nt,87
COc1ccccc1-c1cc(C(=O)N2CCN(c3ccccc3OC)CC2)no1,97,28*,77,77,3,55
CC1(C)CC(=O)c2cc(C(=O)NCc3ccco3)c(=O)n(-c3ccc(Cl)cc3)c2C1,48*,59,93,88,9,86
Cc1cccc(NC(=O)c2ccccc2O)c1C,90,53,99,82,-2,89
COc1ccc(C2N(C(=O)N3CCOCC3)CCN2S(=O)(=O)c2ccc(C)cc2)cc1 (centres undefined),88,100,102,94,nt,90
Nc1c(Cl)ncnc1N/N=C/c1ccccn1,nt,nt,nt,2.5*,-5,3.4*
Cn1nc(CC(=O)NCc2ccc(F)cc2)c2ccccc2c1=O,93,97,104,69,nt,74
N#CC(C#N)C(c1ccsc1)c1c(-c2ccccc2)[nH][nH]c1=O (centres undefined),95,94,99,94,-1,100
CCCc1nc(SCC(=O)NCc2ccc3c(c2)OCO3)c2c(=O)n(C)c(=O)n(C)c2n1,102,13*,50,nt,nt,nt
CCOC(=O)c1ccc2c(c1)NC(=O)C(N1CCN(c3ccc(OC)cc3)CC1)S2 (centres undefined),46*,31*,68,78,0,67
Cc1nn(CC(O)Cn2cnc3c2c(=O)n(C)c(=O)n3C)c(C)c1Br (centres undefined),nt,nt,nt,85,-1,87
CCOC(=O)c1c(NC(=O)CSc2nc3c(c(=O)n(C)c(=O)n3C)n2CC)sc(C)c1C,88,4.0*,53,nt,-1,nt
Cc1cc(NS(=O)(=O)Cc2ccccc2)no1,106,91,101,104,0,110
CCCOc1ccc(NC(=O)OC2CCN(C)CC2)cc1,nt,nt,nt,95,-5,92
COc1ccc(S(=O)(=O)Cc2ccc(C(=O)NCc3cccnc3)o2)cc1,95,45,98,86,nt,83
O=C(Nc1ccc(-c2nc3ccc(NC(=O)c4cccs4)cc3[nH]2)cc1)c1cccs1,41*,3.1*,4.1*,76,-1,89
COc1ccc2c(c1)c1ncnc(N3CCN(Cc4ccc5c(c4)OCO5)CC3)c1n2C,91,28*,64,13,0,17
